Assays:
[1] = cumulative food intake; assay type: in vivo, mouse; details: DIO mice, H + G49, 72 h, versus vehicle
[2] = MRI body composition, total/visceral fat, lean mass; assay type: in vivo, mouse
[3] = plasma adiponectin; assay type: in vivo, mouse; details: DIO mice, 24 h post-injection
Method in brief: (§1)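 Plasma ALT was read with Reflotron strips and plasma TGs by colorimetric assay. Serum FGF21 and plasma adiponectin and insulin were measured by ELISA.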

[4] = plasma ALT; assay type: in vivo, mouse; details: DIO mice
Method in brief: as §1

[5] = system: POMC neurons, arcuate nucleus; assay: cFos-positive POMC neurons in ARC; assay type: in vivo, mouse; details: DIO mice
Method in brief: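 Brain slices were blocked 2 h at RT in PBS with 1% BSA and 0.1% Triton X-100. They were incubated overnight at 4 °C with anti-POMC and anti-c-Fos, then with secondary antibodies in 1% BSA/PBS for 2 h at RT, protected from light.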

[6] = system: brown adipocytes; assay: lipolysis in brown adipocytes; assay type: cell-based, mouse; details: G49, brown adipocytes, 500 nM, 4 h
[7] = system: brown adipocytes; assay: brown adipocytes treated with serum of G49-treated mice; assay type: cell-based, mouse; details: serum from mice receiving G49 for 72 h
Method in brief: (§2)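 Brown preadipocytes were immortalised by retroviral SV40 Large T (20% FBS, 8 μg/mL polybrene, 48 h) at 70–80% confluence. Differentiation began with 2 days in induction medium (0.5 μM dexamethasone, 0.5 mM IBMX, indomethacin, 1 μM rosiglitazone).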

[8] = system: brown adipocytes; assay: OCR in differentiated brown adipocytes; assay type: cell-based, mouse; details: G49, 16 h
Method in brief: as §2

[9] = TUNEL analysis of eWAT; assay type: in vivo, mouse; details: 6 h post-G49
Method in brief: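 Paraffin-embedded eWAT sections were stained with a fluorimetric DeadEnd TUNEL kit, mounted in fluorescent medium and imaged by confocal microscopy.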

[10] = fatty acid oxidation in liver tissue; assay type: in vivo, mouse; details: DIO mice, G49, 72 h
Method in brief: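 Frozen liver (30 mg) was homogenised in cold STE buffer (25 mM Tris-HCl, sucrose, 1 mM EDTA, pH 7.4), sonicated 10 s and spun at 420 × g for 10 min at 4 °C. The supernatant was used for the oxidation reaction. Radioactive acid-soluble metabolites were counted by scintillation and expressed as nmol/g liver/h.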

[11] = system: mouse adipocytes from eWAT; assay: lipolysis; assay type: cell-based; details: isolated adipocytes from eWAT, 500 nM G49, 4 h
[12] = system: liver Cd11b+Ly6g+ cells; assay: liver neutrophils; assay type: in vivo, mouse; details: DIO mice, G49
Method in brief: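 Liver non-parenchymal cells underwent ACK red-cell lysis (5 min, RT) and were washed in HBSS. They were stained 20 min at RT with CD45-FITC, CD11b-PECy7 and Ly6G-PE, then acquired on a FACSCanto II.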

[13] = BAT skin temperature; assay type: in vivo, mouse
[14] = liver histology; assay type: in vivo, mouse; details: DIO mice
[15] = system: eWAT, iWAT, BAT; assay: PKA Thr197 and HSL Ser660 phosphorylation; assay type: in vivo, mouse; details: DIO mice, G49
Method in brief: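 Tissue lysates were cleared twice at 98,560 × g for 40 min at 4 °C; protein was measured by BCA. After transfer, loading was checked with Ponceau. Membranes were blocked with 6% skimmed milk in TBS-0.05% Tween-20 for 2 h at RT, then incubated with primary antibodies overnight at 4 °C.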

[16] = gene expression in mouse tissues/SVF; assay type: in vivo
[17] = peptide concentration in plasma; assay type: in vivo, mouse; details: DIO mice, 24 h post-injection, 100 nmol/kg s.c., n = 5; cAMP bioassay
Method in brief: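 Plasma activity was read in a cAMP assay on CHO cells expressing human GLP-1R, in HBSS pH 7.4 with 25 mM HEPES, 0.1% BSA and 0.5 mM IBMX. Serial dilutions were run in duplicate for 30 min at RT with HTRF detection. Standards were reference peptide spiked into 0.2% (final) naïve plasma. Sample ratio = sample EC50/reference EC50; concentration = known top concentration/ratio.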

[18] = energy expenditure; assay type: in vivo, mouse; details: DIO mice, G49, day 3, light and dark phases
Method in brief: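 Mice entered metabolic cages 2 days before the first s.c. dose, which was given every 2 days. Indirect calorimetry parameters were then recorded for the following 3 days.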

[19] = system: primary mouse hepatocytes; assay: fatty acid oxidation and Cpt1a in primary mouse hepatocytes; assay type: cell-based; details: 500 nM G49, 16 h
Method in brief: (§3)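 Primary hepatocytes came from non-fasted male C57BL/6J mice fed HFD for 12 weeks, with or without in vivo treatment, by two-step collagenase perfusion. Cells were spun at 60 × g, purified on isotonic Percoll (1:1) at 230 × g and seeded on collagen. They were cultured 24 h at 37 °C, 5% CO2 before exposure to the test compound.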

[20] = plasma/serum FGF21; assay type: in vivo, mouse; details: DIO mice, G49
Method in brief: as §1

[21] = system: BAT explants; assay: OCR in BAT explants; assay type: in vivo, mouse; details: BAT explants of mice treated with G49 for 3 days
Method in brief: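 BAT explants came from DIO mice given test compound or vehicle for 72 h. OCR was run as a Seahorse Mito Stress assay with 2 µM oligomycin A, 2 µM FCCP, then 10 µM rotenone plus 10 µM antimycin. OCR (pmol/min) came from O2 tension over time.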

[22] = system: primary mouse hepatocytes; assay: insulin-induced AKT Ser473 phosphorylation in hepatocytes; assay type: cell-based; details: pre-treatment with G49
Method in brief: as §3

peptide plasma level [17]: 121.7 ± 12.88 nM
Sequence: HSQGTFTSDYSKYLEEEAVRLFIC (40 kDa PEG) WLMNT-amide acetate salt [G49]
inhibition of cumulative food intake [1]: 28.30 ± 2.61% | visceral fat ([2]; Adipoq−/− mice, G49, 1 week, vs Adipoq+/+): lower reduction in visceral fat | total and visceral adiposity ([2]; DIO mice, G49 + GCGRant, 6 h): abolished the acute effects of G49 in reducing total and visceral adiposity at 6 h post-injection | adiposity, fat mass, eWAT and iWAT weight ([2]; DIO mice, G49 with antagonists, alone or in combination, day 7): its administration with antagonists, either alone or in combination, totally blocked this effect | plasma adiponectin, early [3]: increase in adiponectin was observed as early as 24 h post-injection | ALT elevation ([4]; G49 + GCGRant, 6 h): hepatic lipid overload and ALT elevation were not observed | ALT activity ([4]; G49, 6 h): an increase in lipid accumulation analyzed by H&E and oil-red O staining of liver sections, liver-to-body weight ratio, and alanine aminotransferase (ALT) activity | activated POMC neurons, 1 week ([5]; G49, 1 week): percentage of activated POMC neurons was reduced | cFos-positive POMC neurons, early ([5]; G49, after first injection): increase in cFos-positive POMC neurons | lipolysis [6]: up-regulated lipolysis | Ucp1 mRNA and UCP1 protein [7]: increased Ucp1 mRNA and UCP1 protein levels | mitochondrial respiration [8]: an increase in mitochondrial respiration | TUNEL positive cells [9]: presence of TUNEL positive cells | hepatic fatty acid oxidation [10]: concomitant increase in hepatic Cpt1a and Ppara mRNAs (Fig. 3J) and fatty acid oxidation (FAO) | glycerol and FFA release [11]: increased glycerol and FFA release | hepatic neutrophil infiltration [12]: an increase in hepatic neutrophil infiltration | BAT temperature ([13]; Adipoq−/− mice, G49): G49-mediated increase in BAT temperature was reduced | BAT temperature ([13]; DIO mice, G49 + ATGLi, 72 h): suppression of G49 effects on UCP1 expression and BAT temperature | BAT temperature ([13]; FGF21Alb-KO mice, G49 plus recombinant murine FGF21): markedly increased UCP1 protein levels and BAT temperature | BAT activation ([13]; UCP1−/− mice, G49, 1 week): no features of BAT activation were found | hepatic lipid overload ([14]; G49 + ATGLi, 6 h): absent in mice co-treated with ATGLi | lipid accumulation, liver sections ([14]; G49, 6 h): an increase in lipid accumulation | PKA/HSL phosphorylation (lipolytic molecular signature) ([15]; BAT): not in brown adipose tissue (BAT) | PKA/HSL phosphorylation (lipolytic molecular signature) ([15]; iWAT): also found in iWAT | hepatic Cpt1a and Ppara mRNAs ([16]; DIO mice, G49): concomitant increase in hepatic Cpt1a and Ppara mRNAs | hepatic Srebf1 and Fasn mRNA ([16]; DIO mice, G49 + ATGLi, 6 h): Srebf1 and Fasn mRNAs were reduced | liver Fgf21 mRNA upregulation ([16]; DIO mice, G49 + ATGLi, 72 h): G49-mediated Fgf21 mRNA upregulation in the liver was also abolished | hepatic Fasn and Srebf1 mRNA ([16]; DIO mice, G49 + GCGRant, 6 h): reduced by the presence of GCGRant | thermogenic-related genes in BAT ([16]; DIO mice, G49, 1 week): increase in thermogenic-related genes (Cpt1b, Dio2, CoxIVi1, Ucp1, Th, Fgf21) | Th mRNA in BAT ([16]; DIO mice, G49 with blockade of GCGR): maintained G49-mediated increase in Th mRNA levels | Fgf21 mRNA in BAT ([16]; FGF21Alb-KO mice, G49, 72 h): Fgf21 mRNA upregulation was not observed in BAT | Fgf21 mRNA in eWAT and iWAT ([16]; FGF21Alb-KO mice, G49, 72 h): Fgf21 mRNA levels were upregulated in eWAT and iWAT | Th and cytokine mRNA in SVF ([16]; SVF of eWAT, G49, 6 h and 24 h): an increase of Th mRNA at 6 h and a peak of Il14, Il10, and Il13 that declined at 24 h post-G49 treatment | angiogenesis and beiging-related genes ([16]; eWAT, G49, 1 week): Increases in angiogenesis (Vegf) and beiging-related genes (Cidea, Prdm16, CoxIVi1, Ucp1, Th, Cpt1a) | M2 markers and Th mRNA ([16]; eWAT, G49, 6 h): upregulated mRNA levels of M2 markers (Arg1, Il10, Tgfb) as well as Th | Acta2, Tgfb, Mmp9 mRNA ([16]; eWAT, G49, 6 h and day 7): transient increase in Acta2, Tgfb, and Mmp9 mRNA levels that declined at day 7 | Srebf1 and Fasn mRNA ([16]; liver, DIO mice, G49, 6 h): both were elevated at 6 h post-G49 treatment | energy expenditure [18]: a significant increase in EE | Cpt1a mRNA and FAO [19]: increased Cpt1a mRNA levels and FAO | liver Fgf21 expression and FGF21 plasma levels [20]: reached significant increases at 12 h post-first G49 dose | basal and maximal respiration [21]: increased basal and maximal respiration in BAT explants | insulin-induced AKT Ser473 phosphorylation [22]: increased insulin sensitivity manifested by elevations in insulin-induced AKTSer473 phosphorylation

— publication PMC11605122 (Nature Communications, 2024)
